Data set [1] relates to Radical scavenging activity. In words: Antioxidant activity assessed as DPPH radical scavenging activity at 0.05 mM after 20 mins. In kind it is functional. A digest of the protocol:
(§1)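 DPPH (0.05 mM in absolute ethanol) mixed with an equal volume of compound in DMSO (final 0.05 mM). Shaken vigorously, left 20 or 60 min, absorbance read at 517 nm. Percent activity calculated; three replicates averaged.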

A short description of data set [2]: Cytotoxicity against human lung fibroblast assessed as cell viability at 0.17 mM after 24 hrs by MTT assay. The class given is cell-based. To be noted: human lung fibroblasts, read-out: Activity. In outline: (§2)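 Human lung fibroblasts, passage 19, grown in DMEM with 10% FBS, penicillin and streptomycin at 37 °C, 5% CO2. Seeded at 3×10^4 cells/mL and allowed to adhere 24 h. Exposed 24 h to compounds in DMSO (≤1% final), 1–50 µg/mL. After washing, MTT (5 mg/mL in PBS) added for 4–6 h at 37 °C. Formazan dissolved in isopropanol, read at 570 nm. At least three measurements.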
(In general: Tetrazolium assays rely on reduction of a dye to a coloured formazan, in cell work by metabolically active cells.)

Data set [3] in a line: Antioxidant activity assessed as protection against […]-induced linoleic acid lipid peroxidation 0.1 mM. In kind it is functional. A digest of the protocol: (§3)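 Linoleic acid sodium salt (16 mM solution) in 0.05 M phosphate buffer, pH 7.4, prethermostated at 37 °C. Oxidation started at 37 °C under air with 40 mM AAPH solution, with compound aliquots in DMSO present. Blanks carry the same DMSO level. Conjugated diene hydroperoxide formation followed by absorbance increase at 234 nm. At least triplicate, averaged.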

Data set [4] has as its system Glycine max. The experiment in a line: Inhibition of soybean LOX at 0.1 mM. In outline:
(§4)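 Soybean lipoxygenase solution (1/9×10^-4 w/v in saline) incubated at RT with sodium linoleate and compound in DMSO. Conversion to 13-hydroperoxylinoleic acid recorded at 234 nm against a standard inhibitor. At least triplicate, averaged.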

Data set [5] relates to Radical scavenging activity. The experiment in a line: Antioxidant activity assessed as DPPH radical scavenging activity at 0.05 mM after 60 mins. In kind it is functional. A digest of the protocol:
as §1
Background: The DPPH test is a chemical assay of radical scavenging.

Data set [6] relates to Glycine max. The experiment in a line: Inhibition of soybean LOX at 0.01 mM. In outline:
as §4

Data set [7] is described as follows: Antioxidant activity assessed as protection against […]-induced linoleic acid lipid peroxidation 0.01 mM. In kind it is functional. A digest of the protocol:
as §3

Data set [8] is described as follows: Cytotoxicity against human lung fibroblast assessed as cell viability at 0.03 to 0.037 mM after 24 hrs by MTT assay. In kind it is cell-based. Particulars: human lung fibroblasts, in the assay text read “0.003 to 0.037 mM” for “0.03 to 0.037 mM”, read-out: Activity. In outline:
as §2

Data set [9] is described as follows: Cytotoxicity against human lung fibroblast assessed as cell viability at 0.04 mM after 24 hrs by MTT assay. The class given is cell-based. Particulars: 40 µM. In outline:
as §2

Data set [10] is described as follows: Cytotoxicity against human lung fibroblast assessed as cell viability at 50 ug/ml after 24 hrs by MTT assay. In kind it is cell-based. Particulars: human lung fibroblasts, read-out: Activity. In outline:
as §2

The nature of data set [11]: Cytotoxicity against human lung fibroblast assessed as cell viability at 0.16 mM after 24 hrs by MTT assay. In kind it is cell-based. To be noted: human lung fibroblasts, read-out: Activity. A digest of the protocol: as §2
Data set [12] can be described thus: Cytotoxicity against human lung fibroblast assessed as cell viability at 0.02 mM after 24 hrs by MTT assay. In kind it is cell-based. Particulars: 20 µM. A digest of the protocol:
as §2

Calls of active or inactive are those of the source. The calls are words filed in the database; no cut-off is given here.

Consider `C/C(=N\c1nc2ccccc2[nH]1)c1ccc2ccccc2c1`, for which the inhibition – broadly, the change of the read-out against control, counted positive when it falls – worked out at 5% in data set [1]; 97% in data set [3]; 98% with Glycine max [4]; 7% in data set [5]; 18% with Glycine max [6]; 26% in data set [7]. For the same molecule, the viability at 24 h, 170 µM in [2] worked out at 62.5%.
For `Cc1c(C)c2c(c(C)c1O)CCC(C)(C(=O)O)O2` (stereo not drawn), the inhibition in data set [3] was found to be 63%.
Consider `COc1ccc(/C(C)=N/c2nc3ccccc3[nH]2)cc1`, for which the inhibition amounted to 4% in data set [1]; 68% in [3]; 65% in the data set with Glycine max [4]; 3% in [5]; 22% in the data set on Glycine max [6]; 12% in data set [7]. The viability at 24 h, up to 37 µM in data set [8] amounted to 56%.
`C/C(=N\c1nc2ccccc2[nH]1)c1ccc(C)cc1`: the inhibition entry (in data set [1]; in the data set on Glycine max [4]; with Glycine max [6]) was “inactive” throughout. In addition, the inhibition in data set [3] was 84%; in [5] it was 8%; in data set [7] it was 47%.
As to `Cc1cc(C(C)(C)C)c(O)c(C(C)(C)C)c1`, the values for the inhibition in [1] and in [5] were 31% and 60%, respectively.
Take `CC1(c2ccc(Br)cc2)C(=O)C(c2ccc(Br)cc2)=Nc2nc3ccccc3n21` (stereo not drawn): the inhibition in [1] amounted to 3%; in [3], 78%; with Glycine max [4] it was 61%; in [5], 2%; in the data set on Glycine max [6], 51%; in data set [7], 9%.
`CC1(c2cccc(Br)c2)C(=O)C(c2cccc(Br)c2)=Nc2nc3ccccc3n21` (stereo not drawn): the inhibition entry (in data set [1]; in the data set with Glycine max [6]) was “inactive” each time. Also, the inhibition in the data set on Glycine max [4] worked out at 12%; in data set [5], 3%; in data set [7] it was 51%.
As to `COc1cccc(C2=Nc3nc4ccccc4n3C(C)(c3cccc(OC)c3)C2=O)c1` (stereo not drawn), the inhibition in data set [1] worked out at 3%; in [3], 100%; in [5], 2%; in data set [7], 3%. Besides, in data set [9], the Activity result is listed as “Non-toxic”. The inhibition result in the data set with Glycine max [4] and in the data set on Glycine max [6] was “inactive” each time. For the same molecule, the viability at 24 h, 50 ug/ml in data set [10] was 63%.
For `C/C(=N\c1nc2ccccc2[nH]1)c1ccccc1`, the inhibition was found to be 0.3% in data set [1], 67% in [3], 5% in data set [5] and 18% in data set [7]. For the same molecule, the inhibition entry in the data set with Glycine max [4] and in the data set with Glycine max [6] was “inactive” each time.
Take `C/C(=N\c1nc2ccccc2[nH]1)c1cccc(Br)c1`: the inhibition result (in data set [1]; with Glycine max [4]; in the data set with Glycine max [6]) was “inactive” each time. For the same molecule, the inhibition in data set [3] was determined as 97%; in [5], 6%; in [7] it was 65%.
Turning to `Cc1cccc(C2=Nc3nc4ccccc4n3C(C)(c3cccc(C)c3)C2=O)c1` (stereo not drawn), the inhibition in [1] was determined as 4%; in data set [3], 84%; with Glycine max [4], 19%; in [5], 5%; in data set [7] it was 35%. For the same molecule, the inhibition entry in the data set with Glycine max [6] was “inactive”.
With `C/C(=N\c1nc2ccccc2[nH]1)c1ccc(Br)cc1`, the inhibition entry (in [1]; in the data set on Glycine max [6]) was “inactive” in each case. For the same molecule, in data set [11], the viability at 24 h, 160 µM stood at 73.6%. In addition, the inhibition was 50% in [3], 18% in the data set on Glycine max [4], 4% in data set [5] and 22% in data set [7].
Turning to `Cc1ccc(C2=Nc3nc4ccccc4n3C(C)(c3ccc(C)cc3)C2=O)cc1` (stereo not drawn), the inhibition result (in data set [1]; in [5]; in the data set with Glycine max [6]) was “inactive” each time. Further, the inhibition in data set [3] was 80%; in the data set with Glycine max [4] it was 40%; in data set [7] it was 8%.
Take `CC1(c2ccc(Cl)cc2)C(=O)C(c2ccc(Cl)cc2)=Nc2nc3ccccc3n21` (stereo not drawn): the inhibition in data set [1] was 2%; in data set [3], 97%; in data set [5] it was 2%; in data set [7] it was 33%. In addition, the inhibition entry with Glycine max [4] and in the data set with Glycine max [6] was “inactive” in each case. Moreover, the viability at 24 h, 50 ug/ml in data set [10] stood at 37%. The Activity result in [12] was “Non-toxic”.
Consider `CC(Cc1ccc(O)c(O)c1)C(C)Cc1ccc(O)c(O)c1` (stereo not drawn), for which the inhibition was determined as 81% in data set [1], 84% with Glycine max [4], 83% in data set [5] and 40% in the data set on Glycine max [6].
For the molecule `COc1cccc(/C(C)=N/c2nc3ccccc3[nH]2)c1`, the inhibition result (in data set [1]; in data set [5]; in the data set on Glycine max [6]) was “inactive” each time. Besides, the values for the inhibition (in [3]; in the data set with Glycine max [4]; in data set [7]) were 100%, 42% and 69%, respectively.
Turning to `C/C(=N\c1nc2ccccc2[nH]1)c1cccc(C)c1`, the inhibition entry (in data set [1]; in [5]; with Glycine max [6]) was “inactive” each time. The results for the inhibition (in [3]; in the data set on Glycine max [4]; in data set [7]) were 77%, 8% and 63%, respectively.
Take `C/C(=N\c1nc2ccccc2[nH]1)c1ccc(Cl)cc1`: the inhibition turned out to be 3% in data set [1]; 26% in data set [3]; 85% in the data set on Glycine max [4]; 4% in data set [5]; 62% in the data set with Glycine max [6].
Consider `CC1(c2ccccc2)C(=O)C(c2ccccc2)=Nc2nc3ccccc3n21` (stereo not drawn), for which the inhibition was 2% in data set [1]; 100% in data set [3]; 100% in the data set with Glycine max [4]; 1% in data set [5]; 49% in the data set with Glycine max [6]; 11% in data set [7].

The values are drawn from ChEMBL document CHEMBL1649409, “One-pot microwave assisted synthesis under green chemistry conditions, antioxidant screening, and cytotoxicity assessments of benzimidazole Schiff bases and pyrimido[1,2-a]benzimidazol-3(4H)-ones” (Eur J Med Chem, 2011).
